Measurements taken from paper PMC7090343 (Heliyon, 2020).
Converted amounts (≈) assume the structure as drawn. Like-named read-outs stand apart in the source and are kept apart here. Marks after values point to notes of the source that are not given here.

Tests used:
[1] = In vitro antioxidation activity; details: DPPH assay, mean of three replicates; for EC50 (antioxidation activity), crude and partitioned extracts: Table 1 experiment
In short: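 Five concentrations of test compound or extract were prepared in DMSO. Each was mixed with 0.15 mM DPPH in methanol and held at 25 °C for 30 min, then A517 was read. Ascorbic acid served as reference standard. Antioxidation (%) = [(A control − A sample)/A control] × 100. EC50 came from linear and nonlinear regression of % activity against concentration. Triplicates were used.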

human tyrosinase = details: ref An et al., 2010, cited from earlier work

| EC50 (antioxidation activity), crude and partitioned extracts [1] | EC50 (antioxidation activity), crude and partitioned extracts ([1]; listed as ascorbic acid) [µg/mL] | EC50 value of pooled fractions after SG60CC ([1]; nonlinear regression, Table 4 experiment) | SMILES | Type of inhibition of human tyrosinase (human tyrosinase; for L-DOPA) | Type of inhibition of human tyrosinase (human tyrosinase; for tyrosine) |
| --- | --- | --- | --- | --- | --- |
| 89.82^a μg/mL | 89.8 (≈ 510 µM) | 71.5^a μg/mL | O=C1O[C@H]([C@@H](O)CO)C(O)=C1O [Ascorbic acid, ascorbic acid] | – | – |
| – | – | – | O=C(O)/C=C/c1ccc(O)cc1 [p-coumaric acid] | competitive | mixed type |
